Compounds with a hit are over-represented: about 9.4% of the library has one in this group of screens.
Beta apoptosis = beta cell apoptosis inhibition | INS-1E cytokine-induced death, ATP luminescence, 48 h; percent of positive-control rescue, neutral wells zero | protection from apoptosis, % (no concentration beside the values) | 0.8% of 300,000 active;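 active = Every replicate reaches about 75%, or at least half do and their mean reaches it too, limit read from the data; inconclusive = At least half of replicates reach the limit but their mean does not; inactive = Under half of replicates reach the limit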;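 also: 0% = cytokine-treated negative control wells and 100% = positive control rescue; higher means more ATP so stronger rescue from cytokine killing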
SKKanGAS inh = SKKanGAS growth inhibition; S. pyogenes SKKanGAS, kanamycin growth, BacTiter-Glo, 6 h; inhibition, % at 7.5 µM; 1.3% of 300,000 active; AID 1662;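 active = mean replicate score, as percent of positive control median, at least 50; inconclusive = mean below 50 but one replicate at or above 50; inactive = mean and every replicate below 50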;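 also: strain carries kanamycin resistance gene driven by streptokinase promoter and grows in 40 µg/ml kanamycin; loss of luminescence reflects streptokinase promoter inhibition or plain growth inhibition; 0% = median of DMSO wells and 100% = positive control at its reference dose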
T cruzi repl = T. cruzi replication inhibition. T. cruzi beta-gal in NIH3T3, luminescence, 90 h. inhibition, % (test concentration not listed). 1.4% of 300,000 active. AID 1885;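 active = mean inhibition across valid replicates above about 55%, limit read from the data; inconclusive = mean below that limit but half or more replicates reach it; inactive = mean below it, under half of replicates reach it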;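 also: signal also drops with host cell toxicity which is not excluded here; 0% = plate median of DMSO wells and 100% = zero luminescence signal; higher percent means less beta-gal luminescence so fewer parasites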
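Test system: β-gal T. cruzi (Tulahuen C4) inside NIH/3T3 cells / Quantity: 5,000 cells/well / Measured by: luminescence from GalScreen with 0.05% NP40, read after 60 min / Medium: DMEM plus 2% FBS / Measure: parasite load inhibition, % / Reagent: Tulahuen C4 trypomastigotes, 5000/well / Schedule: co-culture of at least 90 h after 3 h attachment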
Mdm2 MdmX PPI = disrupts the human Mdm2-MdmX interaction; O15151+Q00987; SaOS-2 split-luciferase Mdm2/MdmX complementation, luminescence; inhibition, % at 8 µM; 3% of 330,000 active;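 active = inhibition of at least 50% at 8 µM in the primary screen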
Target sequence (O15151 whole entry, looked up): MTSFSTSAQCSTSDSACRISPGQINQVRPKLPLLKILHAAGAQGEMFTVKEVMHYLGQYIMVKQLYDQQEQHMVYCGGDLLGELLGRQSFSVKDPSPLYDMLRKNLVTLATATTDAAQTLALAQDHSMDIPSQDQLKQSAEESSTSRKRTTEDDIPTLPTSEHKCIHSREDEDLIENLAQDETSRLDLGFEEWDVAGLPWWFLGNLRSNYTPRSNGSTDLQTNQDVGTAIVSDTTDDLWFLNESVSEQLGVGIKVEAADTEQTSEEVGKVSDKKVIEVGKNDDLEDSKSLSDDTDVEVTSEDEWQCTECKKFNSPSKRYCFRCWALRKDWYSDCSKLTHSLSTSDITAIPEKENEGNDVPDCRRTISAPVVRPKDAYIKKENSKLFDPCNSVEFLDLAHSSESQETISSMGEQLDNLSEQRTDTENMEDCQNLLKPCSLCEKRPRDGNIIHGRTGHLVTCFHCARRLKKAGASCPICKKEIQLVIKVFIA
Target sequence (Q00987 whole entry, looked up): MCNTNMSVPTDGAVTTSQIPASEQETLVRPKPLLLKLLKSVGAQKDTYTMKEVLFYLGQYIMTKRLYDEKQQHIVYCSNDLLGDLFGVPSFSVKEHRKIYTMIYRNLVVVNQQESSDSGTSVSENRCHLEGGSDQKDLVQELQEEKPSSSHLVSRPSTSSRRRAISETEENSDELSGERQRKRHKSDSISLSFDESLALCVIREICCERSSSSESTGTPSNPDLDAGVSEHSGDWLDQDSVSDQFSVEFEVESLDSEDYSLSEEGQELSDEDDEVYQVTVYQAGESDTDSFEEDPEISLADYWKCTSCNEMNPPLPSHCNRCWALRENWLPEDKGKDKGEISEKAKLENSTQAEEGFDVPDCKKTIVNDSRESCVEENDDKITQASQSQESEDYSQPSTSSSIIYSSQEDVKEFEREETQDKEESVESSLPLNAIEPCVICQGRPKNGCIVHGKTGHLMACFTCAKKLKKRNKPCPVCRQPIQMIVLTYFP
Lmaj promast = inhibitors of Leishmania major promastigote growth; Leishmania major promastigotes, resazurin fluorescence viability; inhibition, % at 10 µM; 9% of 200,000 active; in the data active = inhibition above about 50%;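 also: promastigotes grown with compound for 44 hours at 28 °C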
CSC inhib = blocks cancer stem cells; cancer stem cell-like cells viability, luminescence; inhibition, % at 7.5 µM; 1.1% of 300,000 active; AID 2717; in the data active = inhibition above about 75%; inconclusive = no clear call, values can overlap the other calls; tested in HMLE shEcad cells
Mdm2-MdmX conf = human Mdm2/MdmX binding inhibition, confirmed; shares compounds with Mdm2 MdmX PPI; luminescent assay; inhibition, % at 8 µM; 55% of 10,000 active; AID 489028; in the data active = inhibition above about 40%
FLuc counter = inhibits full-length luciferase, flagging false Mdm2/MdmX hits; 77% of 6,200 active; SaOS-2 full-length luciferase counterscreen, luminescence; shares compounds with Mdm2 MdmX PPI; inhibition, % at 8 µM; AID 504607;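 active = mean inhibition at 8 µM reaching about 37%, which flags the compound as non-specific, limit read from the data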;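 also: p53-null SaOS-2 cells with luciferase driven by a doxycycline-inducible promoter; compound on cells about two nights before reading with doxycycline added after day one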
Active calls of the source: *; ? = inconclusive; nt = not tested or not shown; + = active, no number.

SMILES	Beta apoptosis	SKKanGAS inh	T cruzi repl	Mdm2 MdmX PPI	Lmaj promast	CSC inhib	Mdm2-MdmX conf	FLuc counter
COc1ccccc1NS(=O)(=O)c1cccc(NC(=O)Nc2ccc(Cl)cc2)c1	47	55*	67*	94*	97*	nt	43*	69*
Cc1ccccc1Nc1nc(N)nc(CN2CCN(C(=O)c3ccccc3)CC2)n1	-1	5	2	16	-4	0	nt	nt
COC(=O)c1c(-c2ccsc2)sc2ccc(-c3cc(OC)c(OC)c(OC)c3)cc12	1	nt	nt	64*	nt	56	33	nt
C/C(=N/NC(=O)c1ccco1)c1ccc(Br)s1	2	-6	-10	3	nt	-9	nt	nt
O=C(Nc1ccc(Cl)cc1)c1cccc(NC2=NC3CS(=O)(=O)CC3S2)c1 (centres undefined)	1	-3	3	2	nt	nt	nt	nt
CN(Cc1ccccc1)c1nc(-c2ccc([N+](=O)[O-])cc2)nc2ccccc12	23	2	23	2	3	35	nt	nt
Cc1cccc(NC(=S)N=Nc2c(O)n(C)c3ccc(S(=O)(=O)N4CCOCC4)cc23)c1	41	20	44	54*	11	29	54*	64*
COc1ccc(CC(NC(C)=O)C(=O)NC2CCN(C(=O)Nc3ccccc3C)CC2)cc1OC (centres undefined)	-5	3	-1	-5	nt	-6	nt	nt
O=C1CN(C(=O)COC(=O)c2ccc([N+](=O)[O-])o2)c2ccccc2N1	2	nt	nt	-6	nt	nt	nt	nt
COCCn1c(-c2ccccc2)nc2ccccc21	-1	2	5	23	8	14	nt	nt
CCCCN(C(=O)c1ccco1)C1CCS(=O)(=O)C1 (centres undefined)	3	-1	-4	10	nt	-5	nt	nt
O=C1NC[C@H](c2ccccc2)OC(=O)[C@H](Cc2ccc(F)cc2)C/C=C\C[C@H]1CC(=O)N(CCO)Cc1ccccc1	-1	nt	nt	81*	nt	36	63*	47*
Cc1cccc(NC(=O)c2cc3c([nH]c4ccccc43)c(C)n2)c1C	-3	0	2	66*	41	-11	3	nt
Cc1sc2ncnc(SC(C)C(=O)N3c4ccccc4Sc4ccccc43)c2c1C (centres undefined)	-2	1	19	55*	4	?	25	nt
CC(C)Oc1ccc(/C=N/NC(=O)c2ccc(N(Cc3ccccc3)S(C)(=O)=O)cc2)cc1	-4	-2	13	-11	3	8	nt	nt
COc1cccc(CNc2ncnc3ccc(-c4c(C)noc4C)cc23)c1	-15	nt	nt	85*	nt	12	73*	31
COc1ccc(Nc2ccc3c(c2)=NC2(CCCCC2)[N+]=3[O-])cc1	104*	7	58*	100*	101*	52	59*	39*
CC(C)(C)c1ccc(Oc2ccc(NC(=O)c3ccco3)cn2)cc1	75*	-5	-9	56*	nt	99*	39	69*
O=C(CCl)N(Cc1ccccc1)c1ccccc1	-4	-11	48	96*	79*	6	96*	55*
O=C(Nc1ccc(-c2nc3ccccc3[nH]2)cc1)C1CCCO1 (centres undefined)	nt	11	-10	-87	6	35	nt	nt
CC(=O)N(/N=C1\Sc2ccccc2C1=O)c1ccccc1C	-3	6	-3	-42	6	13	nt	nt
O=C1/C(=C/c2ccccc2)SC(=S)N1CC(=O)N1CCCCC1c1cccnc1 (centres undefined)	-30	4	29	85*	nt	10	32	21
O=C(N/N=C/c1cccnc1)c1cccc(NC(=O)c2cccc(Br)c2)c1	2	2	11	8	nt	nt	nt	nt
CC1(C)CC(=O)C(=Cc2cn(-c3ccccc3)nc2-c2ccccc2)C(=O)C1	1	-4	-27	19	nt	41	nt	nt
N/C(=N\c1nc2ccccc2o1)NC(=O)c1cccc(Cl)c1	10	1	5	51*	nt	20	17	nt
SMILES	Beta apoptosis	SKKanGAS inh	T cruzi repl	Mdm2 MdmX PPI	Lmaj promast	CSC inhib	Mdm2-MdmX conf	FLuc counter
c1ccc(C(c2nnnn2C2CCCC2)N2CCCCCC2)nc1 (centres undefined)	nt	1	-36	17	0	nt	nt	nt
O=C(C(=O)N1CCN(c2ccccc2)CC1)c1cn(CC(=O)N2CCCCCC2)c2ccccc12	0	8	35	25	nt	-6	nt	nt
CC(=O)Nc1ccc(Oc2sc(C(=O)c3ccccc3)c(N)c2C#N)cc1	-37	-9	4	61*	98*	35	29	78*
CC(=O)c1cccc(NC(=O)c2ccc([N+](=O)[O-])o2)c1	-3	23	21	5	nt	28	nt	nt
C/C(=N\NC(=O)C1(C)CC1(Br)Br)c1cccc(NC(=O)c2ccc(C)o2)c1 (centres undefined)	nt	6	14	61*	nt	15	22	nt
Cc1cc(N2CCCC2)nc2ccc(NC(=S)NCCCN3CCC(C)CC3)cc12	9	-7	60*	100*	100*	2	39	49*
Cc1ccc(S(=O)(=O)n2ccc3c(OCCOCCNCc4ccc(F)cc4)cccc32)cc1	30	8	55*	54*	nt	59	23	nt
Cc1cc(Br)ccc1SCC(=O)OC/C(O)=C(\C#N)c1nc2ccccc2[nH]1	1	15	11	83*	nt	2	-2	nt
CC(Sc1nnc(Cc2ccccc2)o1)C(=O)NC1(C#N)CCCCC1 (centres undefined)	5	nt	nt	-2	nt	-9	nt	nt
CCN(CC)CCNC(=O)c1ccc2c(c1NCCO)C(=O)c1ccccc1C2=O	116*	51*	9	91*	nt	55	84*	4
CCN1CCN(Cc2ccc(NC(=O)c3ccc(C)c(NC(=O)c4nccnc4N)c3)cc2C(F)(F)F)CC1	10	0	19	97*	nt	39	64*	42*
O=C(C[n+]1cccc(O)c1)Nc1ccc(Br)cc1	-1	-4	-5	11	-13	0	nt	nt
Cc1sc(NC(=O)Cn2[nH]c(=O)c3ccccc3c2=O)nc1-c1ccccc1	3	7	-15	56*	8	8	8	nt
Cc1ccc(SC2=C(C(=O)O)CCCC2)cc1	-12	5	-4	12	nt	-3	nt	nt
C/C=C(/C)C(=O)OC1CC(C)(C)C[C@H]2C3=CC[C@@H]4[C@@]5(C)CCC(O[C@@H]6O[C@@H](C(=O)O)[C@@H](O)C(O[C@@H]7OC[C@H](O)[C@@H](O)[C@@H]7O[C@@H]7OC(CO)C(O)[C@@H](O)[C@@H]7O)C6O[C@@H]6OC(CO)C(O)C(O)C6O)[C@@](C)(CO)[C@@H]5CC[C@]4(C)[C@]3(C)CC(O)[C@@]12CO (some centres undefined)	44	nt	nt	94*	nt	33	48*	17

Compound activity: PubChem BioAssay, several laboratories
